Data set [1] addresses T1, Integrin alpha-IIb/beta-3 (Homo sapiens, UniProt P05106+P08514). Put plainly: Ability to inhibit the aggregation of fixed human platelets. Type of data set: functional. In outline:
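Human gel-filtered platelets activated with α-thrombin 1 U/mL (final) for 2 min at room temperature, then thrombin inhibitor 20 μM, fixed in 0.5% paraformaldehyde for 30 min, washed and resuspended at 2×10^8 cells/mL in Tyrode's-HSA. Compound preincubated 1 min with the suspension. Rate relative to no-antagonist control; IC50 calculated.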
Target sequence in this assay (P05106 27-788 limits assumed): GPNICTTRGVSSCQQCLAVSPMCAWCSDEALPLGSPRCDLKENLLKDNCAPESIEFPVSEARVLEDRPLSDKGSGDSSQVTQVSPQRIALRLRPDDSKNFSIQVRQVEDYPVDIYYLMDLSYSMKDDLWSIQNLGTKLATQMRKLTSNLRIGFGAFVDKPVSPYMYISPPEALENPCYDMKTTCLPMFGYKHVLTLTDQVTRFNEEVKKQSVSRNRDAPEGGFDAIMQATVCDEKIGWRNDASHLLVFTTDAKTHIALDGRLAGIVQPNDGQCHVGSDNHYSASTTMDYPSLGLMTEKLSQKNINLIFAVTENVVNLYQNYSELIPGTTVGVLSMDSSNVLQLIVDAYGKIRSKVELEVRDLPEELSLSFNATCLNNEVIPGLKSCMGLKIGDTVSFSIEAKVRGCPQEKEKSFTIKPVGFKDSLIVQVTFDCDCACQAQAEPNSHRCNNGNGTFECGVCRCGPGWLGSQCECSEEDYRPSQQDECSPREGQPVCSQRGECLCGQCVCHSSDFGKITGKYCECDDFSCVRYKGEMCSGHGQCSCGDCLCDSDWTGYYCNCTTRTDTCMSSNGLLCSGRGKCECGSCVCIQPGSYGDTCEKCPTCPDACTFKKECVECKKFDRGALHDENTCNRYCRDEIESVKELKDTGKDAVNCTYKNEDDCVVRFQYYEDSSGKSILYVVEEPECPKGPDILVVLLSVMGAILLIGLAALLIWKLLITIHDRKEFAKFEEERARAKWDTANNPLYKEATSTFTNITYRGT
Target sequence in this assay (P08514 32-887 limits assumed): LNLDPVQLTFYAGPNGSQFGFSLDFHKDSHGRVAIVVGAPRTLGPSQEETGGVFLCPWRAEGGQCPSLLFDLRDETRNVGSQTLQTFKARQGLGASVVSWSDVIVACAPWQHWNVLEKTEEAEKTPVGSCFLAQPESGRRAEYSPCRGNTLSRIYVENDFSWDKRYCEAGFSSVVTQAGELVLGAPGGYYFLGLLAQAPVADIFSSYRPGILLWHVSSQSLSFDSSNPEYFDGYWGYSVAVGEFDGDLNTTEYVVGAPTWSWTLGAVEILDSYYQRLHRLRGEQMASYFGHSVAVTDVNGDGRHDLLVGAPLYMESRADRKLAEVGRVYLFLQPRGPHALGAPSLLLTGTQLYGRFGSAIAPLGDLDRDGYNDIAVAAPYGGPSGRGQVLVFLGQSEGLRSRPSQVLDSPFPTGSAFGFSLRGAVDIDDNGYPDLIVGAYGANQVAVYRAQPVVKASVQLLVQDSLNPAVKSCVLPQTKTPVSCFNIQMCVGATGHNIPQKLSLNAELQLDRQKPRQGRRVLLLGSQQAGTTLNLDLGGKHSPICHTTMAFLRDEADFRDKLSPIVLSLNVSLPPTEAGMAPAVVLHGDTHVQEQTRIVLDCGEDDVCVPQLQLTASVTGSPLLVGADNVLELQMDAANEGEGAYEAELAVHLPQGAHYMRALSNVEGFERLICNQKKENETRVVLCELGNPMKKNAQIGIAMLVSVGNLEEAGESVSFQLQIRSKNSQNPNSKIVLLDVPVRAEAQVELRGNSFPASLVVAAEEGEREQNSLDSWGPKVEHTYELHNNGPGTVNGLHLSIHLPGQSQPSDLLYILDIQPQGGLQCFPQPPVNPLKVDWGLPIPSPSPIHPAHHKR
Target sequence in this assay (P08514 891-1039 limits assumed): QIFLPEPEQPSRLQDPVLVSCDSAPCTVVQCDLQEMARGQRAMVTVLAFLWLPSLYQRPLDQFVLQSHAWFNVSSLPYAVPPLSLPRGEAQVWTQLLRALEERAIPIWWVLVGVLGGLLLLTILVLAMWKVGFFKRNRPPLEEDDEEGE

Data set [2] deals with T1, Integrin alpha-IIb/beta-3. Description: Inhibition of radiolabeled fibrinogen binding to activated human platelets. The class given is functional. The procedure, abridged: (§1)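 Washed human platelets at 1×10^8/mL in Tyrode's buffer, run in duplicate. Inhibitor and labelled fibrinogen added before agonist, either TRAP (SFLLRN-NH2) 100 μM or ADP 10 μM. Incubated 30 min at room temperature, spun through a 20% sucrose cushion, pellet γ-counted. IC50 determined.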
Target sequence in this assay (P05106 27-788 limits assumed): as the sequence (P05106 27-788 limits assumed) above
Target sequence in this assay (P08514 32-887 limits assumed): as the sequence (P08514 32-887 limits assumed) above
Target sequence in this assay (P08514 891-1039 limits assumed): as the sequence (P08514 891-1039 limits assumed) above

Data set [3] is described as follows: Compound was evaluated for the rate of degradation by Carboxypeptidase A. The class given is ADME. In outline:
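Bovine pancreatic carboxypeptidase A diluted in 5% LiCl, activity checked with hippuryl-L-phenylalanine. Substrate made up at 1.0 mM in 0.05 M Tris with 1.0 M NaCl, pH 7.5, then combined with enzyme (2.0 units total). Incubated 60 min at room temperature, with hydrolysis followed by HPLC every 9 min. Rate of hydrolysis normalized to 1 unit of enzyme.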

The target in data set [4] is T1, Integrin alpha-IIb/beta-3. Description: Inhibition of radiolabeled fibrinogen binding to activated human platelets. Type of data set: functional. The procedure, abridged:
as §1
Target sequence in this assay (P05106 27-788 limits assumed): as the sequence (P05106 27-788 limits assumed) above
Target sequence in this assay (P08514 32-887 limits assumed): as the sequence (P08514 32-887 limits assumed) above
Target sequence in this assay (P08514 891-1039 limits assumed): as the sequence (P08514 891-1039 limits assumed) above

Data set [5] deals with Integrin alpha-V/beta-3 (Homo sapiens). Description: Inhibition of HUVEC adhesion to fibrinogen-coated plates.
Data set [6] has the same target. Put plainly: Inhibition of HUVEC adhesion to fibronectin-coated plates.
For data set [7] the target is unchanged. Put plainly: Inhibition of HUVEC adhesion to vitronectin-coated plates.
In data set [8] the target is T1, Integrin alpha-IIb/beta-3. Description: Inhibition of ex vivo platelet aggregation after 1 hr treatment. Particulars: concentration not given here. Type of data set: functional. The procedure, abridged:
(§2)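 Mongrel dogs of either sex dosed by intragastric gavage, compound dissolved in deionized water. Citrated venous blood drawn 10 min predose and at 1, 3, 6, 12 and 24 h. PRP adjusted to 300 000 platelets/μL, stirred at 37 °C, primed with epinephrine 1 μM, then ADP 10 μM added. Light-transmission slope read in duplicate, expressed as % decrease versus predose PRP. Mean of at least two dogs per dose.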

Data set [9] concerns the target T1, Integrin alpha-IIb/beta-3. Description: Inhibition of ex vivo platelet aggregation after 3 hr treatment. The class given is functional. Particulars: concentration not given here. In outline: as §2
Data set [10] deals with T1, Integrin alpha-IIb/beta-3. Put plainly: Inhibition of ex vivo platelet aggregation after 6 hr treatment. The conditions noted are these: concentration not given here. Type of data set: functional. The procedure, abridged:
as §2

The target in data set [11] is T1, Integrin alpha-IIb/beta-3. Description: Percent inhibition of ex vivo platelet aggregation after 1 hour of administration. Type of data set: functional, organism-based. Particulars: concentration not given here. In outline:
as §2

Data set [12] addresses T1, Integrin alpha-IIb/beta-3. Put plainly: Percent inhibition of ex vivo platelet aggregation after 3 hours of administration. The class given is functional, organism-based. Particulars: concentration not given here. The procedure, abridged: as §2
For data set [13], the target named is T1, Integrin alpha-IIb/beta-3. Put plainly: Percent inhibition of ex vivo platelet aggregation after 6 hours of administration. The class given is functional, organism-based. Particulars: concentration not given here. In outline:
as §2

Structures are written as SMILES. Residues, ends and D or L forms follow the SMILES beside them. Where only a bound is given, the exact number is not on record here.

The record followed here is ChEMBL document CHEMBL1131578, “Design of a new class of orally active fibrinogen receptor antagonists” (J Med Chem, 1998).

Usually IC50 stands for the concentration at which inhibition is half-maximal. Higher therefore signals a need for much substance. Take `CCN(CC(=O)N[C@@H](CC(=O)O)C(=O)N[C@@H](CC1CCCCCCC1)C(=O)O)C(=O)CCCC1CCNCC1`: the IC50 in data set [1] is 78 nM.
In the case of `CCN(CC(=O)N[C@@H](CC(=O)O)C(=O)N[C@@H](CC1CCCC2CCCCC21)C(=O)O)C(=O)CCCC1CCNCC1` (stereo partly specified), the IC50 in data set [1] is 19 nM; in data set [2] it was 11 nM.
In data set [3], `CCN(CC(=O)N[C@@H](CC(=O)O)C(=O)N[C@@H](CC1CCCCC1)C(=O)O)C(=O)CCCC1CCNCC1` showed an Activity of 0.6 nmol/min/unit. Further, the IC50 was 17 nM in data set [4]; 26 nM in data set [1]; 1.01 mM in [5]; above 1.75 mM in data set [6]; above 1.65 mM in data set [7].
Take `CCN(CC(=O)N[C@@H](CC(=O)O)C(=O)N[C@@H](C(=O)O)C(C)C)C(=O)CCCC1CCNCC1`: the IC50 in data set [1] amounted to 720 nM; in data set [2] it was 260 nM.
`CCN(CC(=O)N[C@@H](CC(=O)O)C(=O)N[C@@H](CC1CCC2CCCCC2C1)C(=O)O)C(=O)CCCC1CCNCC1` (stereo partly specified) showed an IC50 in data set [1] of 96 nM.
`CCN(CC(=O)N[C@@H](CC(=O)O)C(=O)N[C@@H](CC(C)(C)C)C(=O)O)C(=O)CCCC1CCNCC1`: the results for the IC50 in data set [1] and in data set [2] were 82 nM and 72 nM, respectively.
Take `CCN(CC(=O)N[C@@H](CC(=O)O)C(=O)N[C@@H](CCCC1CCCCC1)C(=O)O)C(=O)CCCC1CCNCC1`: the concentration for half-maximal inhibition (IC50) in [1] came to 53 nM. That is a double-digit nanomolar value.
As for `CCN(CC(=O)N[C@@H](CC(=O)O)C(=O)NCCC1CCCCC1)C(=O)CCCC1CCNCC1`, the IC50 came out at 10 nM in data set [4] and 72 nM in data set [1].
Take `CCN(CC(=O)N[C@@H](CC(=O)O)C(=O)N[C@H](CC1CCCCC1)C(=O)O)C(=O)CCCC1CCNCC1`: the IC50 in data set [1] came to 1370 nM. That is a single-digit micromolar value.
By inhibition is commonly meant the relative decrease from the control value, in per cent. With `CCN(CC(=O)N[C@@H](CC(=O)O)C(=O)N[C@H](C(=O)O)C(C)C)C(=O)CCCCN=C(N)N`, the inhibition in data set [8] amounted to 23%; in data set [9], 0%; in data set [10], 0%.
`CCN(CC(=O)N[C@@H](CC(=O)O)C(=O)N[C@@H](CC1CCCCCC1)C(=O)O)C(=O)CCCC1CCNCC1` came in with an IC50 in data set [1] of 32 nM.
For the molecule `CC(C)[C@H](NC(=O)[C@H](CC(=O)O)NC(=O)CNC(=O)CCCC1CCNCC1)C(=O)O`, the results for the inhibition in data set [11] and in [12] were 47% and 0%, respectively. The molecule further displayed an IC50 in data set [1] of 1060 nM.
In data set [1], `CC(C)[C@H](NC(=O)[C@H](CC(=O)O)NC(=O)CNC(=O)[C@@H](N)CCCNC(=N)N)C(=O)O` (H-RGDV-OH) had an IC50 of 10000 nM.
On to `CCN(CC(=O)N[C@@H](CC(=O)O)C(=O)N[C@@H](CC1CCCCC1)C(N)=O)C(=O)CCCC1CCNCC1`, for which the IC50 is 28 nM in data set [4], 97 nM in data set [1], above 2.35 mM in [5] and above 2.4 mM in data set [6].
Consider `CCN(CC(=O)N[C@@H](CC(=O)O)C(=O)N[C@H](C(=O)O)C(C)C)C(=O)CCCCCNC(=N)N`, for which, in data set [1], half-maximal inhibition (IC50) was put at 470 nM.
Same read-out and setting: for `CCN(CC(=O)N[C@@H](CC(=O)O)C(=O)N[C@H](C(=O)O)C1CCCCC1)C(=O)CCCC1CCNCC1` the value was 32 nM.
As to `CCN(CC(=O)N[C@@H](CC(=O)O)C(=O)N[C@@H](CCC1CCCCC1)C(=O)O)C(=O)CCCC1CCNCC1`, the IC50 is 11 nM in data set [4]; 31 nM in [1]; 1.93 mM in [5] (huvec); above 2.4 mM in data set [6] (huvec); above 2.5 mM in data set [7] (huvec).
`CCN(CC(=O)N[C@@H](CC(=O)O)C(=O)N[C@@H](CC1CCCC1)C(=O)O)C(=O)CCCC1CCNCC1`: half-maximal inhibition in data set [1] (IC50) was put at 47 nM.
In data set [3], `CCN(CC(=O)N[C@@H](CC(=O)O)C(=O)N[C@@H](Cc1cccc2ccccc12)C(=O)O)C(=O)CCCC1CCNCC1` yielded an Activity of 3.1 nmol/min/unit. For the same molecule, the half-inhibitory concentration (IC50) stood at 22 nM in data set [4] and 110 nM in [1].
`CCN(CC(=O)N[C@@H](CC(=O)O)C(=O)N[C@H](C(=O)O)C(C)C)C(=O)CCCCC1CCNCC1`: the midpoint of inhibition in data set [1], the IC50, lay at 210 nM.
Same read-out and setting: for `CCN(CC(=O)N[C@@H](CC(=O)O)C(=O)N[C@@H](Cc1ccccc1)C(=O)O)C(=O)CCCC1CCNCC1` the value was 64 nM.
`CCN(CC(=O)N[C@@H](CC(=O)O)C(=O)N[C@@H](Cc1ccc2ccccc2c1)C(=O)O)C(=O)CCCC1CCNCC1`: the IC50 in [4] stood at 22 nM.
Consider `CCOC(=O)[C@H](CC1CCCCC1)NC(=O)[C@H](CC(=O)O)NC(=O)CN(CC)C(=O)CCCC1CCNCC1`, for which the IC50 in data set [1] is 64 nM; in data set [2] it was 16 nM.
With `CCN(CC(=O)N[C@@H](CC(=O)O)C(=O)N[C@H](C(=O)O)C(C)C)C(=O)CCCC1CCNCC1`, the inhibition stood at 80% in data set [11], 66% in data set [12] and 20% in data set [13]. Further, the IC50 in data set [1] amounted to 27 nM; in [2], 8 nM.
In the case of `CCN(CC(=O)N[C@@H](CC(=O)O)C(=O)N[C@@H](CO)CC1CCCCC1)C(=O)CCCC1CCNCC1`, the IC50 in [1] was determined as 129 nM.
As for `CCN(CC(=O)N[C@@H](CC(=O)O)C(=O)N[C@H](C(=O)O)C(C)C)C(=O)CCC1CCNCC1`, the half-inhibitory concentration (IC50) in data set [1] is 770 nM.
`CCCC[C@H](NC(=O)[C@H](CC(=O)O)NC(=O)CN(CC)C(=O)CCCC1CCNCC1)C(=O)O` had an Activity in [3] of 7.4 nmol/min/unit. The half-inhibitory concentration (IC50) in [1] amounted to 130 nM; in [2], 11 nM.
